Assays:
4T1 cells = assay: SRB cytotoxicity assay, 4T1; format: cell-based, murine; conditions: Mus musculus, 4T1, 48 h, read-out: Average cell death (%) 4T1
Procedure, shortened: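 Single-dose screen: cells in DMEM/10% FBS at 37 °C, 5% CO2, seeded at 3000 per well, attached 24 h, then exposed to test compound at 25 μM final for 48 h. Fixed in cold 10% TCA, 1 h, 4 °C; stained 0.057% SRB, 30 min, dark, room temperature; rinsed with 1% acetic acid; dye solubilised in Tris base pH 10.5; absorbance 510 nm; percent cell death.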

MCF-7 cells = assay: SRB cytotoxicity assay, MCF-7; format: cell-based, human
MDA-MB-231 cells [1] = assay: SRB cytotoxicity assay, MDA-MB-231; format: cell-based, human
MDA-MB-231 cells [2] = assay: 3D spheroid; format: cell-based, human; conditions: MDA-MB-231, methylcellulose, 8 days
Procedure, shortened: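 Single-cell suspensions in 1.5% methylcellulose/DMEM with 20% FBS were seeded at 1 × 10^5 cells per well over a 1% agarose–DMEM base for non-adherent growth. Cells were treated with test compound (0.5, 1, 2 μM) or doxorubicin and incubated 8 days. Spheres (≥20 cells) were imaged by fluorescence microscopy and counted per microscopic field.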

[3] = test system: BCL-2 and Survivin expression in MDA-MB-231 cells; assay: Gene expression analysis by RT-qPCR; format: cell-based, human
Procedure, shortened: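 Cells were treated 48 h with varying test compound concentrations, then total RNA was extracted and checked spectrophotometrically. 2 μg RNA was reverse-transcribed to cDNA. BCL2 and Survivin transcripts were measured by RT-qPCR and quantified by the 2−ΔΔCt method against β2-microglobulin as reference gene.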

[4] = Homo sapiens, MCF7, 48 h, read-out: Average cell death (%) MCF-7
[5] = Homo sapiens, MDA-MB-231, 48 h, read-out: Average cell death (%) MDA-MB-231

Row | Compound | cytotoxicity at 25 µM (4T1 cells) | cytotoxicity at 25 µM (MCF-7 cells; [4]) | cytotoxicity at 25 µM (MDA-MB-231 cells [1]; [5]) | also measured
1 | Cn1c2ccccc2c2c(C(=O)c3ccccc3)c(-c3ccccc3)n(Cc3ccccc3)c(=O)c21 [9a, 4-Benzoyl-2-benzyl-9-methyl-3-phenyl-2,9-dihydro-1H-pyrido[3,4-b]indol-1-one] | 47.8 ± 3.32% | 9.16 ± 2.08% | 32.8 ± 3.16% | –
2 | COc1ccc(C(=O)c2c(-c3ccccc3)n(Cc3ccccc3)c(=O)c3c2c2ccccc2n3C)cc1 [9b, 2-Benzyl-4-(4-methoxybenzoyl)-9-methyl-3-phenyl-2,9-dihydro-1H-pyrido[3,4-b]indol-1-one] | 39.8 ± 4.02% | 18.3 ± 3.05% | 20.2 ± 2.16% | –
3 | Cn1c2ccccc2c2c(C(=O)c3ccc(C(F)(F)F)cc3)c(-c3ccccc3)n(Cc3ccccc3)c(=O)c21 [9d, 2-Benzyl-9-methyl-3-phenyl-4-(4-(trifluoromethyl)benzoyl)-2,9-dihydro-1H-pyrido[3,4-b]indol-1-one] | 15.5 ± 2.15% | 14.2 ± 1.03% | 11.3 ± 0.53% | –
4 | Cn1c2ccccc2c2c(C(=O)c3ccc(F)cc3)c(-c3ccccc3)n(Cc3ccccc3)c(=O)c21 [9e, 2-Benzyl-4-(4-fluorobenzoyl)-9-methyl-3-phenyl-2,9-dihydro-1H-pyrido[3,4-b]indol-1-one] | 32.2 ± 4.11% | 2 ± 0.52% | 7.54 ± 0.71% | –
5 | Cn1c2ccccc2c2c(C(=O)c3ccccc3)c(-c3ccccc3)n(CCc3ccccc3)c(=O)c21 [10a, 4-Benzoyl-9-methyl-2-phenethyl-3-phenyl-2,9-dihydro-1H-pyrido[3,4-b]indol-1-one] | 46.6 ± 2.18% | 1.67 ± 0.3% | 3.66 ± 0.31% | –
6 | COc1ccc(C(=O)c2c(-c3ccccc3)n(CCc3ccccc3)c(=O)c3c2c2ccccc2n3C)cc1 [10b, 4-(4-Methoxybenzoyl)-9-methyl-2-phenethyl-3-phenyl-2,9-dihydro-1H-pyrido[3,4-b]indol-1-one] | 49.9 ± 3.23% | 10.1 ± 2.2% | 2.64 ± 0.7% | –
7 | Cc1ccc(C(=O)c2c(-c3ccccc3)n(CCc3ccccc3)c(=O)c3c2c2ccccc2n3C)cc1 [10c, 9-Methyl-4-(4-methylbenzoyl)-2-phenethyl-3-phenyl-2,9-dihydro-1H-pyrido[3,4-b]indol-1-one] | 60.5 ± 3.07% | 26.2 ± 4.15% | 15.6 ± 1.15% | –
8 | Cn1c2ccccc2c2c(C(=O)c3ccc(C(F)(F)F)cc3)c(-c3ccccc3)n(CCc3ccccc3)c(=O)c21 [10d, 9-Methyl-2-phenethyl-3-phenyl-4-(4-(trifluoromethyl)benzoyl)-2,9-dihydro-1H-pyrido[3,4-b]indol-1-one] | 22 ± 2.05% | 9.32 ± 1% | 11.5 ± 0.95% | –
9 | Cn1c2ccccc2c2c(C(=O)c3ccc(F)cc3)c(-c3ccccc3)n(CCc3ccccc3)c(=O)c21 [10e, 4-(4-Fluorobenzoyl)-9-methyl-2-phenethyl-3-phenyl-2,9-dihydro-1H-pyrido[3,4-b]indol-1-one] | 13.5 ± 1.16% | 8.92 ± 0.8% | 4 ± 0.41% | –
10 | CCCCn1c(-c2ccccc2)c(C(=O)c2ccccc2)c2c3ccccc3n(C)c2c1=O [11a, 4-Benzoyl-2-butyl-9-methyl-3-phenyl-2,9-dihydro-1H-pyrido[3,4-b]indol-1-one] | – | – | 36.6 ± 3.2% | –
11 | CCCCn1c(-c2ccccc2)c(C(=O)c2ccc(OC)cc2)c2c3ccccc3n(C)c2c1=O [11b, 2-Butyl-4-(4-methoxybenzoyl)-9-methyl-3-phenyl-2,9-dihydro-1H-pyrido[3,4-b]indol-1-one] | – | – | 30.3 ± 1.2% | –
12 | CCCCn1c(-c2ccccc2)c(C(=O)c2ccc(C)cc2)c2c3ccccc3n(C)c2c1=O [11c, 2-Butyl-9-methyl-4-(4-methylbenzoyl)-3-phenyl-2,9-dihydro-1H-pyrido[3,4-b]indol-1-one] | – | – | 31.2 ± 1.6% | –
13 | CCCCn1c(-c2ccccc2)c(C(=O)c2ccc(C(F)(F)F)cc2)c2c3ccccc3n(C)c2c1=O [11d, 2-Butyl-9-methyl-3-phenyl-4-(4-(trifluoromethyl)benzoyl)-2,9-dihydro-1H-pyrido[3,4-b]indol-1-one] | – | – | 14.7 ± 2.9% | –
14 | CCCCn1c(-c2ccccc2)c(C(=O)c2ccc(F)cc2)c2c3ccccc3n(C)c2c1=O [11e, 2-Butyl-4-(4-fluorobenzoyl)-9-methyl-3-phenyl-2,9-dihydro-1H-pyrido[3,4-b]indol-1-one] | – | – | 31.8 ± 1.8% | –
15 | Cn1c2ccccc2c2c(C(=O)c3ccccc3)c(-c3ccccc3)n(-c3nc4ccccc4s3)c(=O)c21 [12a, 2-(Benzo[d]thiazol-2-yl)-4-benzoyl-9-methyl-3-phenyl-2,9-dihydro-1H-pyrido[3,4-b]indol-1-one] | – | – | 26.9 ± 2.6% | –
16 | COc1ccc(C(=O)c2c(-c3ccccc3)n(-c3nc4ccccc4s3)c(=O)c3c2c2ccccc2n3C)cc1 [12b, 2-(Benzo[d]thiazol-2-yl)-4-(4-methoxybenzoyl)-9-methyl-3-phenyl-2,9-dihydro-1H-pyrido[3,4-b]indol-1-one] | – | – | 4.08 ± 1.1% | –
17 | Cc1ccc(C(=O)c2c(-c3ccccc3)n(-c3nc4ccccc4s3)c(=O)c3c2c2ccccc2n3C)cc1 [12c, 2-(Benzo[d]thiazol-2-yl)-9-methyl-4-(4-methylbenzoyl)-3-phenyl-2,9-dihydro-1H-pyrido[3,4-b]indol-1-one] | – | – | 31.3 ± 4% | –
18 | Cn1c2ccccc2c2c(C(=O)c3ccc(C(F)(F)F)cc3)c(-c3ccccc3)n(-c3nc4ccccc4s3)c(=O)c21 [12d, 2-(Benzo[d]thiazol-2-yl)-9-methyl-3-phenyl-4-(4-(trifluoromethyl)benzoyl)-2,9-dihydro-1H-pyrido[3,4-b]indol-1-one] | – | – | 24.5 ± 2.7% | –
19 | Cn1c2ccccc2c2c(C(=O)c3ccc(F)cc3)c(-c3ccccc3)n(-c3nc4ccccc4s3)c(=O)c21 [12e, 2-(Benzo[d]thiazol-2-yl)-4-(4-fluorobenzoyl)-9-methyl-3-phenyl-2,9-dihydro-1H-pyrido[3,4-b]indol-1-one] | – | – | 34.9 ± 1.7% | –
20 | N.N.[Cl][Pt][Cl] [Cisplatin, reference compound] | – | – | – | Average cell death (%) MCF-7 (MCF-7 cells; at 100 μM, SRB assay): 80 ± 6.2%; Average cell death (%) MDA-MB-231 (MDA-MB-231 cells [1]; at 100 μM, SRB assay): 75 ± 4.3%
21 | COc1cccc2c1C(=O)c1c(O)c3c(c(O)c1C2=O)C[C@@](O)(C(=O)CO)C[C@@H]3O[C@H]1C[C@H](N)[C@H](O)[C@H](C)O1 [Doxorubicin, reference compound] | – | – | – | cytotoxicity at 5 µM (MCF-7 cells; [4]): 85 ± 5.3%; cytotoxicity at 5 µM (MDA-MB-231 cells [1]; [5]): 80 ± 3.3%; Sphere formation (MDA-MB-231 cells [2]): completely abrogated sphere formation; Expression of BCL-2 [3]: markedly reduced; Expression of Survivin [3]: markedly reduced

Reference: paper PMC12461553 (RSC Advances, 2025)
